In assay [1] the target is T1, Sodium- and chloride-dependent GABA transporter 1 (Mus musculus, UniProt P31648). Description: Inhibition of mouse GAT1 expressed in HEK293 cells assessed as decrease in [3H]GABA uptake preincubated for 25 mins followed by [3H]GABA addition measured after 4 mins by liquid scintillation counting analysis. The format is cell-based. The procedure, abridged: (§1)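 [³H]GABA uptake assay in HEK cells expressing the mGAT subtype named in the line, run in triplicate. Potencies are given as pIC₅₀ ± SEM. No SEM is given where only one triplicate measurement was made. Where 100 µM test compound left uptake at or above 50% (pIC₅₀ ≤ 4.00), the percent remaining [³H]GABA uptake at 100 µM is reported instead.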

For assay [2], the target named is Sodium- and chloride-dependent GABA transporter 1 (Mus musculus) (UniProt P31648). Briefly: Inhibition of [2H10]NO 711 binding to mouse GAT1 expressed in HEK293 cell membranes assessed as remaining NO711 binding at 100 uM after 40 mins by LC-ESI-MS-MS analysis relative to control.
A further assay concerns the target T2, GABA transporter 4 (Mus musculus, UniProt P31650).
T2 sequence (P31650 whole entry): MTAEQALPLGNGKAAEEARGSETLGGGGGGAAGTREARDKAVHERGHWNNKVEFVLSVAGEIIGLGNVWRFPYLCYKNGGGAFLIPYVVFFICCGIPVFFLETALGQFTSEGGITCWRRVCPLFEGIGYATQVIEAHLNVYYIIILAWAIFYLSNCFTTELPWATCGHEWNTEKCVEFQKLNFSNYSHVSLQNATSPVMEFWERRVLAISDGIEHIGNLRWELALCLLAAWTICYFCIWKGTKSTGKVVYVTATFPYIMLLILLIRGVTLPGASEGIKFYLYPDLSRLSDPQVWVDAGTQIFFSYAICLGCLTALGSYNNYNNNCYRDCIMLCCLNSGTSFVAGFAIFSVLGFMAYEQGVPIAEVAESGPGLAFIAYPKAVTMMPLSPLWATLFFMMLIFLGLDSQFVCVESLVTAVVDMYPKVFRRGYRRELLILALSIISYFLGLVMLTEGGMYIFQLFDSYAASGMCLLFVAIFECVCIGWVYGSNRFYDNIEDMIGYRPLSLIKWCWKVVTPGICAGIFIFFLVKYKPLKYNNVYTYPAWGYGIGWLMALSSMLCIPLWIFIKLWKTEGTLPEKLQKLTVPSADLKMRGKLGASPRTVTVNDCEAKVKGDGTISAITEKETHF
Briefly: Inhibition of mouse GAT4 expressed in HEK293 cells assessed as decrease in [3H]GABA uptake preincubated for 25 mins followed by [3H]GABA addition measured after 4 mins by liquid scintillation counting analysis. The format is cell-based. The procedure, abridged: as §1

Assay [3] deals with T1, Sodium- and chloride-dependent GABA transporter 1. Briefly: Inhibition of [2H10]NO 711 binding to mouse GAT1 expressed in HEK293 cell membranes after 40 mins by LC-ESI-MS-MS analysis. The procedure, abridged: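 MS Binding Assay on mGAT1 expressed in HEK cells, with NO711 as marker. Run in triplicate. Results are reported as pKi ± SEM. Where only one triplicate measurement was made, no SEM is given.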

Assay [4] concerns betaine/GABA transporter BGT1 (mGAT2, Slc6a12) (Mus musculus). Briefly: Inhibition of mouse GAT2 expressed in HEK293 cells assessed as decrease in [3H]GABA uptake at 100 uM preincubated for 25 mins followed by [3H]GABA addition measured after 10 mins by liquid scintillation counting analysis relative to control. On the set-up: scale not given: the % may be the effect or the level left.

Assay [5] deals with GABA transporter mGAT3 (Slc6a13) (Mus musculus). Briefly: Inhibition of mouse GAT3 expressed in HEK293 cells assessed as decrease in [3H]GABA uptake at 100 uM preincubated for 25 mins followed by [3H]GABA addition measured after 4 mins by liquid scintillation counting analysis relative to control. Set-up: scale not given: the % may be the effect or the level left.
Assay [6] deals with T3, GABA transporter 4 (Mus musculus) (UniProt P31650).
T3 sequence (whole entry): T2 sequence (P31650 whole entry)
Briefly: Inhibition of mouse GAT4 expressed in HEK293 cells assessed as decrease in [3H]GABA uptake at 100 uM preincubated for 25 mins followed by [3H]GABA addition measured after 4 mins by liquid scintillation counting analysis relative to control. The format is cell-based. On the set-up: scale not given: the % may be the effect or the level left. In outline:
as §1

Assay [7] concerns the target Sodium- and chloride-dependent GABA transporter 1 (Mus musculus) (UniProt P31648). Description: Inhibition of mouse GAT1 expressed in HEK293 cells assessed as decrease in [3H]GABA uptake at 100 uM preincubated for 25 mins followed by [3H]GABA addition measured after 4 mins by liquid scintillation counting analysis relative to control. It is filed as cell-based. Set-up: scale not given: the % may be the effect or the level left. In outline:
as §1

From ChEMBL document CHEMBL4118262, “Synthesis and biological evaluation of novel N-substituted nipecotic acid derivatives with an alkyne spacer as GABA uptake inhibitors” (Bioorg Med Chem, 2018) come the findings set out here.

pIC50, pKi: −log10 of the molar value.

The pIC50 is −log10 of the IC50, conventionally taken in molar units. For the compound `COc1ccc(C(OCCN2CCC[C@H](C(=O)O)C2)(c2ccc(OC)cc2)c2ccc(OC)cc2C)cc1`, the values for the negative-log IC50 (pIC50) (in assay [1]; at GABA transporter 4) were 4.19 and 5.78, respectively. In addition, the Activity in assay [2] came out at 59%.

A word on the pKi: it is the Ki on a negative log10 scale, so that one unit is a factor of ten. In assay [3], `COc1ccc(C(/C=C/CN2CCCC(C(=O)O)C2)(c2ccc(OC)cc2)c2ccc(OC)cc2)cc1` (configuration not stated) showed a pKi of 4.83.

`COc1ccc(C(OCCN2CCCC(C(=O)O)C2)(c2ccc(OC)cc2C)c2ccc(OC)cc2C)cc1` (configuration not stated): the pIC50 in assay [1] is 4.17; on GABA transporter 4 it was 5.07. In addition, in assay [3], the pKi is 4.42.

On to `COc1ccc(C(C#CCN2CCCC(C(=O)O)C2)(c2ccc(OC)cc2)c2ccc3sccc3c2)cc1` (racemic), for which the pIC50 is 4.96 in assay [1] and 4.92 at GABA transporter 4. This compound gave a pKi in assay [3] of 5.72.

For the compound `COc1ccc(C(CC#CCN2CCCC(C(=O)O)C2)(c2ccc(OC)cc2)c2ccc(OC)cc2)cc1` (racemic), the figures for the negative-log IC50 (pIC50) (in assay [1]; at GABA transporter 4) were 4.28 and 4.76, respectively. Further, in assay [3], the pKi is 4.43.

For the compound `O=C(O)C1CCCN(CCC#CC(c2ccccc2)(c2ccccc2)c2ccccc2)C1` (racemic), the values for the Activity in assay [4], in assay [5] and in assay [6] were 66%, 61% and 64%, respectively. Further, the negative logarithm of the IC50 (pIC50) in assay [1] is 6.37. In addition, the pKi in assay [3] is 7.04.

As for `COc1ccc(C(C#CCN2CCCC(C(=O)O)C2)(c2ccc(OC)cc2)c2nccs2)cc1` (racemic), the Activity turned out to be 68% in assay [7], 84% in assay [4], 82% in assay [5] and 79% in assay [6]. In assay [3], this compound gave a pKi of 4.11.

`C=C=C(CN1CCCC(C(=O)O)C1)C(c1ccc(OC)cc1)(c1ccc(OC)cc1)c1ccc(OC)cc1` (racemic): the Activity in assay [7] amounted to 69%; in assay [4] it was 77%; in assay [2], 57%. Further, the pIC50 on GABA transporter 4 was 4.31.

In the case of `COc1ccc(C(C#CCN2CCCC(C(=O)O)C2)(c2ccc(OC)cc2)c2ccsc2)cc1` (racemic), the Activity in assay [4] was found to be 70%. Moreover, the pIC50 in assay [1] was 4.60; at GABA transporter 4, 4.46. The same compound gave a pKi in assay [3] of 5.28.

As to `O=C(O)C1CCCN(CC#CCC(c2ccccc2)(c2ccccc2)c2ccccc2)C1` (racemic), the values for the Activity in assay [4] and in assay [5] were 66% and 50%, respectively. The values for the pIC50 (in assay [1]; on GABA transporter 4) were 4.45 and 4.15, respectively. Besides, the pKi in assay [3] was 4.84.

On to `COc1ccc(CC(C#CCN2CCCC(C(=O)O)C2)(c2ccc(OC)cc2)c2ccc(OC)cc2)cc1` (racemic), for which the Activity in assay [4] came out at 53%. In addition, the pIC50 in assay [1] was 4.88; on GABA transporter 4, 4.44. The compound also had a negative logarithm of the Ki (pKi) in assay [3] of 5.72.

`COc1ccc(C(C#CCN2CCCC(C(=O)O)C2)(c2ccc(OC)cc2)c2ccc3c(c2)OCO3)cc1` (racemic): the pIC50 is 4.64 in assay [1] and 4.29 at GABA transporter 4. The same compound showed a negative-log Ki (pKi) in assay [3] of 5.31.

As for `COc1ccc(C(C#CCN2CCCC(C(=O)O)C2)c2ccc(OC)cc2)cc1` (racemic), the Activity in assay [4] was found to be 80%. Moreover, the values for the pIC50 (in assay [1]; at GABA transporter 4) were 5.43 and 4.63, respectively. In assay [3], this compound showed a pKi of 5.96.

With `COc1ccc(C(C#CCCN2CCCC(C(=O)O)C2)(c2ccc(OC)cc2)c2ccc(OC)cc2)cc1` (racemic), the pIC50 in assay [1] was 4.80; on GABA transporter 4 it was 4.59. In assay [3], the pKi was 5.56.

With `COc1ccc(C(C#CCN2CCCC(C(=O)O)C2)(Cc2ccccc2)c2ccc(OC)cc2)cc1` (racemic), the Activity in assay [4] was found to be 67%. Moreover, the results for the pIC50 (in assay [1]; on GABA transporter 4) were 5.08 and 4.38, respectively. Also, the negative-log Ki (pKi) in assay [3] was 5.67.

For the compound `COc1ccc(C(C#CCN2CCCC(C(=O)O)C2)(c2ccc(OC)cc2)c2ccc(OC)cc2)cc1` (racemic), the results for the pIC50 (in assay [1]; at GABA transporter 4) were 4.84 and 4.53, respectively. The same compound gave a pKi in assay [3] of 5.36.

Regarding `C=C=C(CN1CCCC(C(=O)O)C1)C(c1ccccc1)(c1ccccc1)c1ccccc1` (racemic), the Activity in assay [7] was 62%; in assay [4] it was 87%; in assay [5] it was 80%; in assay [2] it was 70%; in assay [6], 54%.

Regarding `COc1ccc(C(C#CCN2CCCC(C(=O)O)C2)(c2ccc(OC)cc2)c2nccn2C)cc1` (racemic), the Activity worked out at 80% in assay [7]; 106% in assay [4]; 103% in assay [5]; 83% in assay [2]; 91% in assay [6].

Turning to `COc1ccc(C(O)(C#CCN2CCCC(C(=O)O)C2)c2ccc(OC)cc2)cc1` (racemic), the Activity in assay [7] came to 66%; in assay [4], 72%; in assay [5] it was 74%; in assay [2] it was 59%; in assay [6] it was 69%.
